Source: ChEMBL document CHEMBL5058577, “EUbOPEN Chemogenomics Library 2 (Multiplex)” (2022)
Where “and” joins values, the source holds several entries; their conditions need not be identical. Equal values may be shown once.

System: U2OS
Experiment: Multiplex assay against U2OS
Type: toxicity, cell-based
Conditions: human
Procedure, shortened: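 Hoechst33342, BioTracker Green Microtubule Cytoskeleton Dye, MitoTracker Red and Annexin V Alexa Fluor 680 were added to live cells at seeding, and imaging on a CQ1 microscope at 37°C and 5% CO2 followed compound addition. Gating by CellPathfinder machine learning separated cells into Hoechst high-intensity objects or normal cells, then normal cells into healthy, pyknosed or fragmented nuclei, then pyknosed cells into mitotic or apoptotic. Per cents of healthy-nucleus cells are reported for the tubulin, mitochondrial-mass and membrane-permeability phenotypes.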

[1] = 12 h, 1 µM, compound concentration 1 uM, replicate 1
[2] = 12 h, 1 µM, compound concentration 1 uM, replicate 2
[3] = 12 h, 10 µM, compound concentration 10 uM, replicate 1
[4] = 12 h, 10 µM, compound concentration 10 uM, replicate 2
[5] = 24 h, 1 µM, compound concentration 1 uM, replicate 1
[6] = 24 h, 1 µM, compound concentration 1 uM, replicate 2
[7] = 24 h, 10 µM, compound concentration 10 uM, replicate 1
[8] = 24 h, 10 µM, compound concentration 10 uM, replicate 2
[9] = 48 h, 1 µM, compound concentration 1 uM, replicate 1
[10] = 48 h, 1 µM, compound concentration 1 uM, replicate 2
[11] = 48 h, 10 µM, compound concentration 10 uM, replicate 1
[12] = 48 h, 10 µM, compound concentration 10 uM, replicate 2

With O=C(O)c1cc2ccccc2c(Cc2c(O)c(C(=O)O)cc3ccccc23)c1O [PAMOIC ACID] the “Population Apoptotic (%)” value [1] was 85%, the “Population Fragmented Nuclei (%)” value [1] was 23% and the “Population Healthy Nuclei (%)” value [1] was 68%. The “Population Hoechst High Intensity Objects (%)” value [1] was 1%, the “Population Membrane Permeable-Phenotype (%)” value [1] was 2% and the “Population Mitochondria Different-Phenotype (%)” value [1] was 0%. For the same molecule, the “Population Mitotic Cells (%)” value [1] was 15%, the “Population Normal (%)” value [1] was 98% and the “Population Pyknosed Nuclei (%)” value [1] was 8%. The “Population Tubulin-Different-Phenotype (%)” value [1] was 0%, the “Total Cell Count” value [1] was 246 and the “Population Apoptotic (%)” value [2] was 50%. For the same molecule, the “Population Fragmented Nuclei (%)” value [2] was 15%, the “Population Healthy Nuclei (%)” value [2] was 73% and the “Population Hoechst High Intensity Objects (%)” value [2] was 0%. For the same molecule, the “Population Membrane Permeable-Phenotype (%)” value [2] was 12%, the “Population Mitochondria Different-Phenotype (%)” value [2] was 6% and the “Population Mitotic Cells (%)” value [2] was 50%. The “Population Normal (%)” value [2] was 100%, the “Population Pyknosed Nuclei (%)” value [2] was 11% and the “Population Tubulin-Different-Phenotype (%)” value [2] was 13%. For the same molecule, the “Total Cell Count” value [2] was 109, the “Population Apoptotic (%)” value [3] was 75% and the “Population Fragmented Nuclei (%)” value [3] was 19%. The “Population Healthy Nuclei (%)” value [3] was 75%, the “Population Hoechst High Intensity Objects (%)” value [3] was 2% and the “Population Membrane Permeable-Phenotype (%)” value [3] was 6%. For the same molecule, the “Population Mitochondria Different-Phenotype (%)” value [3] was 1%, the “Population Mitotic Cells (%)” value [3] was 25% and the “Population Normal (%)” value [3] was 97%. For the same molecule, the “Population Pyknosed Nuclei (%)” value [3] was 4%, the “Population Tubulin-Different-Phenotype (%)” value [3] was 4% and the “Total Cell Count” value [3] was 259. The “Population Apoptotic (%)” value [4] was 87%, the “Population Hoechst High Intensity Objects (%)” value [4] was 0% and the “Population Membrane Permeable-Phenotype (%)” value [4] was 5%. The “Population Mitochondria Different-Phenotype (%)” value [4] was 3%, the “Population Mitotic Cells (%)” value [4] was 12% and the “Population Normal (%)” value [4] was 100%. The “Population Pyknosed Nuclei (%)” value [4] was 5%, the “Population Tubulin-Different-Phenotype (%)” value [4] was 2% and the “Total Cell Count” value [4] was 140. For the same molecule, the “Population Apoptotic (%)” value [5] was 92%, the “Population Fragmented Nuclei (%)” value [5] was 18% and the “Population Healthy Nuclei (%)” value [5] was 72%. The “Population Hoechst High Intensity Objects (%)” value [5] was 1%, the “Population Membrane Permeable-Phenotype (%)” value [5] was 2% and the “Population Mitochondria Different-Phenotype (%)” value [5] was 0%. For the same molecule, the “Population Mitotic Cells (%)” value [5] was 8%, the “Population Normal (%)” value [5] was 98% and the “Population Pyknosed Nuclei (%)” value [5] was 8%. For the same molecule, the “Population Tubulin-Different-Phenotype (%)” value [5] was 1%, the “Total Cell Count” value [5] was 288 and the “Population Apoptotic (%)” value [6] was 76%. For the same molecule, the “Population Fragmented Nuclei (%)” value [6] was 20%, the “Population Healthy Nuclei (%)” value [6] was 70% and the “Population Hoechst High Intensity Objects (%)” value [6] was 0%. The “Population Membrane Permeable-Phenotype (%)” value [6] was 11%, the “Population Mitochondria Different-Phenotype (%)” value [6] was 2% and the “Population Mitotic Cells (%)” value [6] was 23%. The “Population Normal (%)” value [6] was 99%, the “Population Pyknosed Nuclei (%)” value [6] was 9% and the “Population Tubulin-Different-Phenotype (%)” value [6] was 7%. For the same molecule, the “Total Cell Count” value [6] was 139, the “Population Apoptotic (%)” value [7] was 82% and the “Population Fragmented Nuclei (%)” value [7] was 17%. The “Population Healthy Nuclei (%)” value [7] was 76%, the “Population Hoechst High Intensity Objects (%)” value [7] was 3% and the “Population Membrane Permeable-Phenotype (%)” value [7] was 5%. For the same molecule, the “Population Mitochondria Different-Phenotype (%)” value [7] was 2%, the “Population Mitotic Cells (%)” value [7] was 17% and the “Population Normal (%)” value [7] was 96%. For the same molecule, the “Population Pyknosed Nuclei (%)” value [7] was 5%, the “Population Tubulin-Different-Phenotype (%)” value [7] was 3% and the “Total Cell Count” value [7] was 314. The “Population Apoptotic (%)” value [8] was 90%, the “Population Fragmented Nuclei (%)” value [8] was 13% and the “Population Healthy Nuclei (%)” value [8] was 79%. For the same molecule, the “Population Hoechst High Intensity Objects (%)” value [8] was 1%, the “Population Membrane Permeable-Phenotype (%)” value [8] was 7% and the “Population Mitochondria Different-Phenotype (%)” value [8] was 3%. For the same molecule, the “Population Mitotic Cells (%)” value [8] was 9%, the “Population Normal (%)” value [8] was 98% and the “Population Pyknosed Nuclei (%)” value [8] was 6%. The “Population Tubulin-Different-Phenotype (%)” value [8] was 7%, the “Total Cell Count” value [8] was 163 and the “Population Apoptotic (%)” value [9] was 83%. For the same molecule, the “Population Fragmented Nuclei (%)” value [9] was 16%, the “Population Healthy Nuclei (%)” value [9] was 74% and the “Population Hoechst High Intensity Objects (%)” value [9] was 1%. The “Population Membrane Permeable-Phenotype (%)” value [9] was 2%, the “Population Mitochondria Different-Phenotype (%)” value [9] was 1% and the “Population Mitotic Cells (%)” value [9] was 16%. The “Population Normal (%)” value [9] was 98%, the “Population Pyknosed Nuclei (%)” value [9] was 9% and the “Population Tubulin-Different-Phenotype (%)” value [9] was 2%. The “Total Cell Count” value [9] was 469, the “Population Apoptotic (%)” value [10] was 90% and the “Population Fragmented Nuclei (%)” value [10] was 11%. The “Population Healthy Nuclei (%)” value [10] was 76%, the “Population Hoechst High Intensity Objects (%)” value [10] was 2% and the “Population Membrane Permeable-Phenotype (%)” value [10] was 9%. The “Population Mitochondria Different-Phenotype (%)” value [10] was 3%, the “Population Mitotic Cells (%)” value [10] was 10% and the “Population Normal (%)” value [10] was 97%. For the same molecule, the “Population Pyknosed Nuclei (%)” value [10] was 11%, the “Population Tubulin-Different-Phenotype (%)” value [10] was 5% and the “Total Cell Count” value [10] was 177. For the same molecule, the “Population Apoptotic (%)” value [11] was 96%, the “Population Fragmented Nuclei (%)” value [11] was 15% and the “Population Healthy Nuclei (%)” value [11] was 77%. For the same molecule, the “Population Hoechst High Intensity Objects (%)” value [11] was 3%, the “Population Membrane Permeable-Phenotype (%)” value [11] was 5% and the “Population Mitochondria Different-Phenotype (%)” value [11] was 1%. The “Population Mitotic Cells (%)” value [11] was 3%, the “Population Normal (%)” value [11] was 96% and the “Population Pyknosed Nuclei (%)” value [11] was 6%. The “Population Tubulin-Different-Phenotype (%)” value [11] was 4%, the “Total Cell Count” value [11] was 455 and the “Population Apoptotic (%)” value [12] was 89%. The “Population Fragmented Nuclei (%)” value [12] was 20%, the “Population Healthy Nuclei (%)” value [12] was 66% and the “Population Hoechst High Intensity Objects (%)” value [12] was 0%. The “Population Membrane Permeable-Phenotype (%)” value [12] was 6%, the “Population Mitochondria Different-Phenotype (%)” value [12] was 2% and the “Population Mitotic Cells (%)” value [12] was 10%. For the same molecule, the “Population Normal (%)” value [12] was 99%, the “Population Pyknosed Nuclei (%)” value [12] was 13% and the “Population Tubulin-Different-Phenotype (%)” value [12] was 2%. The “Total Cell Count” value [12] was 218.
CC(=O)O[C@H]1C(=O)[C@@]2(C)[C@H]([C@H](OC(=O)c3ccccc3)[C@]3(O)C[C@H](OC(=O)[C@H](O)[C@@H](NC(=O)c4ccccc4)c4ccccc4)C(C)=C1C3(C)C)[C@]1(OC(C)=O)CO[C@@H]1C[C@@H]2O [PACLITAXEL] was tested, and the “Population Apoptotic (%)” value [3] was 64% and 59%, the “Population Fragmented Nuclei (%)” value [3] was 28% and 29% and the “Population Healthy Nuclei (%)” value [3] was 46% and 43%. For the same molecule, the “Population Hoechst High Intensity Objects (%)” value [3] was 8% and 3%, the “Population Membrane Permeable-Phenotype (%)” value [3] was 23% and 12% and the “Population Mitochondria Different-Phenotype (%)” value [3] was 25% and 38%. For the same molecule, the “Population Mitotic Cells (%)” value [3] was 35% and 40%, the “Population Normal (%)” value [3] was 91% and 96% and the “Population Pyknosed Nuclei (%)” value [3] was 24% and 26%. The “Population Tubulin-Different-Phenotype (%)” value [3] was 16% and 7%, the “Total Cell Count” value [3] was 200 and 236 and the “Population Apoptotic (%)” value [4] was 71% and 72%. For the same molecule, the “Population Fragmented Nuclei (%)” value [4] was 16% and 22%, the “Population Healthy Nuclei (%)” value [4] was 60% and 63% and the “Population Hoechst High Intensity Objects (%)” value [4] was 2%. The “Population Membrane Permeable-Phenotype (%)” value [4] was 10% and 4%, the “Population Mitochondria Different-Phenotype (%)” value [4] was 30% and 46% and the “Population Mitotic Cells (%)” value [4] was 28% and 27%. For the same molecule, the “Population Normal (%)” value [4] was 97%, the “Population Pyknosed Nuclei (%)” value [4] was 23% and 14% and the “Population Tubulin-Different-Phenotype (%)” value [4] was 14% and 8%. For the same molecule, the “Total Cell Count” value [4] was 94 and 79, the “Population Apoptotic (%)” value [7] was 69% and 64% and the “Population Fragmented Nuclei (%)” value [7] was 33% and 27%. The “Population Healthy Nuclei (%)” value [7] was 36% and 49%, the “Population Hoechst High Intensity Objects (%)” value [7] was 4% and 5% and the “Population Membrane Permeable-Phenotype (%)” value [7] was 21% and 13%. For the same molecule, the “Population Mitochondria Different-Phenotype (%)” value [7] was 44% and 34%, the “Population Mitotic Cells (%)” value [7] was 30% and 35% and the “Population Normal (%)” value [7] was 95% and 94%. For the same molecule, the “Population Pyknosed Nuclei (%)” value [7] was 29% and 23%, the “Population Tubulin-Different-Phenotype (%)” value [7] was 13% and 12% and the “Total Cell Count” value [7] was 198 and 233. The “Population Apoptotic (%)” value [8] was 58% and 85%, the “Population Fragmented Nuclei (%)” value [8] was 25% and the “Population Healthy Nuclei (%)” value [8] was 48% and 50%. For the same molecule, the “Population Hoechst High Intensity Objects (%)” value [8] was 7%, the “Population Membrane Permeable-Phenotype (%)” value [8] was 15% and 9% and the “Population Mitochondria Different-Phenotype (%)” value [8] was 52%. The “Population Mitotic Cells (%)” value [8] was 41% and 15%, the “Population Normal (%)” value [8] was 92% and the “Population Pyknosed Nuclei (%)” value [8] was 26% and 24%. For the same molecule, the “Population Tubulin-Different-Phenotype (%)” value [8] was 18% and 9%, the “Total Cell Count” value [8] was 95 and 90 and the “Population Apoptotic (%)” value [11] was 76% and 82%. For the same molecule, the “Population Fragmented Nuclei (%)” value [11] was 35% and 39%, the “Population Healthy Nuclei (%)” value [11] was 30% and 25% and the “Population Hoechst High Intensity Objects (%)” value [11] was 12% and 13%. The “Population Membrane Permeable-Phenotype (%)” value [11] was 27% and 25%, the “Population Mitochondria Different-Phenotype (%)” value [11] was 29% and 25% and the “Population Mitotic Cells (%)” value [11] was 23% and 17%. For the same molecule, the “Population Normal (%)” value [11] was 87% and 86%, the “Population Pyknosed Nuclei (%)” value [11] was 33% and 34% and the “Population Tubulin-Different-Phenotype (%)” value [11] was 16% and 14%. For the same molecule, the “Total Cell Count” value [11] was 203 and 246, the “Population Apoptotic (%)” value [12] was 70% and 91% and the “Population Fragmented Nuclei (%)” value [12] was 27% and 37%. For the same molecule, the “Population Healthy Nuclei (%)” value [12] was 31% and 34%, the “Population Hoechst High Intensity Objects (%)” value [12] was 8% and 15% and the “Population Membrane Permeable-Phenotype (%)” value [12] was 14% and 6%. The “Population Mitochondria Different-Phenotype (%)” value [12] was 50% and 44%, the “Population Normal (%)” value [12] was 91% and 84% and the “Population Pyknosed Nuclei (%)” value [12] was 41% and 27%. The “Population Tubulin-Different-Phenotype (%)” value [12] was 25% and 13% and the “Total Cell Count” value [12] was 98.
